Assay results taken from ChEMBL document CHEMBL4052826, “Design and Synthesis of Novel Reactive Oxygen Species Inducers for the Treatment of Pancreatic Ductal Adenocarcinoma” (J Med Chem, 2018).
Calls of active or inactive are those of the source. The calls are words filed in the database; no cut-off is given here.

Assays:
BXPC-3 [1] = assay: Cytotoxicity against human BxPC3 cells assessed as decrease in cell proliferation after 72 hrs by MTT assay; format: functional, cell-based; settings: BXPC-3, 72 h
How it was run: (§1)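 MTT assay. Cells (3000–8000/well) attached overnight in RPMI1640 with 10% FBS; the GR line was kept with 200 nM gemcitabine. Serial dilutions (30 nM–10 μM for most lines) were applied for 72 h. MTT was added at a final 300 μg/mL for 3 h at 37°C, formazan was dissolved in DMSO and A570 read. Inhibition = (1 − OD treated/OD control) × 100. IC50 given as mean ± SD, three independent experiments.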

MIA PaCa-2 [2] = assay: Cytotoxicity against gemcitabine-resistant human MIAPaCa2 cells assessed as decrease in cell proliferation after 72 hrs by MTT assay; format: functional, cell-based; settings: MIA PaCa-2, 72 h; how it was run: as §1
BXPC-3 [3] = assay: Induction of reactive oxygen species generation in human BxPC3 cells assessed as upregulation of HO-1 expression at 5 uM after 4 to 24 hrs by Western blot analysis; format: functional, cell-based
How it was run: (§2)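 Immunoblotting. Cells (4×10^5) in 60 mm dishes were treated, lysed 30 min at 4°C and quantified by BCA. 40 μg protein was run on SDS-PAGE and transferred to PVDF. Primary antibodies (1:1000) incubated overnight at 4°C, then Dylight 800 secondary, with fluorescent scanning. Bands were normalized to GAPDH or actin loading controls. Mean ± SD, three independent experiments, Student's t-test.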

MIA PaCa-2 [4] = assay: Cytotoxicity against human MIAPaCa2 cells assessed as decrease in cell proliferation after 72 hrs by MTT assay; format: functional, cell-based; settings: MIA PaCa-2, 72 h; how it was run: as §1
[5] = Induction of compound aggregation
MIA PaCa-2 [6] = assay: Induction of apoptosis signaling in human MIAPaCa2 cells at 3 times IC50 after 4 hrs by IPA analysis; format: functional, cell-based
MIA PaCa-2 [7] = assay: Inhibition of mtDNA transcription from LSP promoter in human MIAPaCa2 cells at 3 times IC50 after 4 hrs by Bru-seq analysis; format: functional, cell-based
How it was run: (§3)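 Nascent RNA sequencing (Bru-seq): 4×10^6 MIA PaCa-2 cells seeded in 10 cm dishes, treated next day for 4 h with drug or DMSO. Bromouridine (2 mM final) added for the last 30 min. Total RNA taken in TRIZOL; labeled RNA immunocaptured, converted to cDNA libraries and deep sequenced. Signal compared with DMSO-treated cells.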

MIA PaCa-2 [8] = assay: Induction of reactive oxygen species generation in human MIAPaCa2 cells assessed as upregulation of HO-1 expression at 5 uM after 4 to 24 hrs by Western blot analysis; format: functional, cell-based; how it was run: as §2
PANC-1 [9] = assay: Cytotoxicity against human PANC1 cells assessed as decrease in cell proliferation after 72 hrs by MTT assay; format: functional, cell-based; settings: PANC-1, 72 h; how it was run: as §1
MIA PaCa-2 [10] = assay: Induction of unfolded protein response in human MIAPaCa2 cells assessed as upregulation of DDIT3 gene expression after 4 hrs by Bru-seq analysis; format: functional, cell-based
MIA PaCa-2 [11] = assay: Induction of reactive oxygen species generation in human MIAPaCa2 cells assessed as upregulation of NQO1 expression at 5 uM after 4 to 24 hrs by Western blot analysis; format: functional, cell-based; how it was run: as §2
MIA PaCa-2 [12] = assay: Downregulation of Sp4 gene expression in human MIAPaCa2 cells at IC50 to 3 times IC50 after 4 hrs by Bru-seq analysis; format: functional, cell-based
MIA PaCa-2 [13] = assay: Induction of unfolded protein response in human MIAPaCa2 cells assessed as upregulation of GRP78 expression at 5 uM by Western blot analysis; format: functional, cell-based; settings: TDE = time-dependent effect
How it was run: (§4)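 Cells (4×10^5) seeded in 60 mm dishes, cultured in RPMI1640 with 10% FBS, 5% CO2, 37°C, then compound-treated. Lysed 30 min at 4°C, BCA-quantified, 40 μg protein resolved by SDS-PAGE, transferred to PVDF, probed overnight at 4°C with primary antibodies (1:1000; GAPDH or actin loading control), then Dylight 800 secondary; fluorescence scanned. Bands normalized to loading control; mean ± SD, three independent experiments.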

PANC-1 [14] = assay: Induction of reactive oxygen species generation in human PANC1 cells assessed as upregulation of HO-1 expression at 5 uM after 4 to 24 hrs by Western blot analysis; format: functional, cell-based; how it was run: as §2
MIA PaCa-2 [15] = assay: Induction of reactive oxygen species generation in human MIAPaCa2 cells assessed as upregulation of NQO1 gene expression after 4 hrs by Bru-seq analysis; format: functional, cell-based
MIA PaCa-2 [16] = assay: Downregulation of COX-3 expression in human MIAPaCa2 cells at 5 uM after 4 to 24 hrs by Western blot method; format: functional, cell-based; how it was run: as §2
BXPC-3 [17] = assay: Induction of unfolded protein response in human BxPC3 cells assessed as upregulation of CHOP expression at 5 uM by Western blot analysis; format: functional, cell-based; settings: TDE = time-dependent effect; how it was run: as §2
MIA PaCa-2 [18] = assay: Induction of reactive oxygen species generation in human MIAPaCa2 cells assessed as upregulation of HMOX1 gene expression after 4 hrs by Bru-seq analysis; format: functional, cell-based
BXPC-3 [19] = assay: Induction of reactive oxygen species generation in human BxPC3 cells assessed as upregulation of NQO1 expression at 5 uM after 4 to 24 hrs by Western blot analysis; format: functional, cell-based; how it was run: as §2
PANC-1 [20] = assay: Induction of unfolded protein response in human PANC1 cells assessed as upregulation of CHOP expression at 5 uM by Western blot analysis; format: functional, cell-based; settings: TDE = time-dependent effect; how it was run: as §4
MIA PaCa-2 [21] = assay: Cytotoxicity against human MIAPaCa2 cells assessed as decrease in cell proliferation after 72 hrs in presence of NAC by MTT assay; format: functional, cell-based
How it was run: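 MIA PaCa-2 cells were treated for 72 h with compound in the presence of 5 mM NAC. Viability was read by MTT (final 300 μg/mL, 3 h, A570). Mean ± SD of three independent experiments.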

MIA PaCa-2 [22] = assay: Induction of reactive oxygen species generation in human MIAPaCa2 cells at 1.1 to 10 uM after 24 hrs in presence of NAC by H2DCFDA reactivity assay; format: functional, cell-based
How it was run: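 H2DCFDA assay. Trypsinized MIA PaCa-2 cells in suspension were loaded with 20 μM H2DCFDA for 30 min at 37°C, washed and plated at 20,000/well. After 30 min they were treated with compound at 10, 3.3 or 1.1 μM. Fluorescence was read at 493/523 nm over time. DMSO basal and unstained controls were included. NAC pretreatment, where used, was 5 mM for 30 min. Duplicates, three independent experiments.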

MIA PaCa-2 [23] = assay: Induction of unfolded protein response in human MIAPaCa2 cells assessed as upregulation of HSPA5 gene expression after 4 hrs by Bru-seq analysis; format: functional, cell-based; how it was run: as §3
[24] = Induction of compound colloidal behavior
MIA PaCa-2 [25] = assay: Inhibition of mtDNA transcription from HSP1 promoter in human MIAPaCa2 cells at 3 times IC50 after 4 hrs by Bru-seq analysis; format: functional, cell-based; how it was run: as §3
MIA PaCa-2 [26] = assay: Downregulation of Sp1 gene expression in human MIAPaCa2 cells at IC50 to 3 times IC50 after 4 hrs by Bru-seq analysis; format: functional, cell-based
MIA PaCa-2 [27] = assay: Inhibition of mtDNA transcription from HSP2 promoter in human MIAPaCa2 cells at 3 times IC50 after 4 hrs by Bru-seq analysis; format: functional, cell-based; how it was run: as §3
BXPC-3 [28] = assay: Induction of unfolded protein response in human BxPC3 cells assessed as upregulation of GRP78 expression at 5 uM by Western blot analysis; format: functional, cell-based; settings: TDE = time-dependent effect; how it was run: as §2
[29] = Cytotoxicity against HPDEC assessed as decrease in cell proliferation after 72 hrs by MTT assay; format: cell-based; settings: Homo sapiens; how it was run: as §1
PANC-1 [30] = assay: Induction of unfolded protein response in human PANC1 cells assessed as upregulation of GRP78 expression at 5 uM by Western blot analysis; format: functional, cell-based; settings: TDE = time-dependent effect; how it was run: as §4
MIA PaCa-2 [31] = assay: Induction of unfolded protein response in human MIAPaCa2 cells assessed as upregulation of CHOP expression at 5 uM by Western blot analysis; format: functional, cell-based; settings: TDE = time-dependent effect; how it was run: as §2
MIA PaCa-2 [32] = assay: Downregulation of Sp3 gene expression in human MIAPaCa2 cells at IC50 to 3 times IC50 after 4 hrs by Bru-seq analysis; format: functional, cell-based
MIA PaCa-2 [33] = assay: Antitumor activity against human MIAPaCa2 cells xenografted in NOD/SCID mouse at 15 mg/kg administered twice a week for 15 days; format: functional, organism-based
How it was run: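 MIA PaCa-2 subcutaneous xenografts in NOD/SCID mice, randomized at 75 mm3. Test agent was given at 5 mg/kg five times a week. Gemcitabine was given at 15 mg/kg either once weekly for 48 days or twice weekly for 15 days. Groups were n=3–4. Tumor volume was measured by caliper, given as mean ± SEM, and compared by unpaired t test.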

Mus musculus [34] = assay: Toxicity in NOD/SCID mouse xenografted with human MIAPaCa2 cells assessed as body weight loss at 15 mg/kg administered twice a week for 15 days; format: organism-based; settings: in vivo, 360 h
How it was run: (§5)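 MIA PaCa-2 xenografted NOD/SCID mice randomized at 75 mm3 into vehicle (n=4), once-weekly (n=3) or twice-weekly (n=4) groups; 15 mg/kg given once a week for 48 days or twice a week for 15 days. Body weight followed; mean ± SEM.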

MIA PaCa-2 [35] = assay: Antitumor activity against human MIAPaCa2 cells xenografted in NOD/SCID mouse assessed as tumor volume at 15 mg/kg administered once a week for 48 days (reference value: 1503 +/- 189 mm'3); format: functional
How it was run: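 MIA PaCa-2 cells (2.0 × 10^6 in RPMI1640) were injected subcutaneously into the dorsal flank of 6-week NOD/SCID mice. Mice were randomized at 75 mm3 mean tumor size (vehicle n=4, treated n=3) and dosed at 15 mg/kg once weekly for 48 days. Tumors were measured by caliper twice weekly, with V = d2 × D/2. Values are mean ± SEM, and p values are from an unpaired t test.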

Mus musculus [36] = assay: Toxicity in NOD/SCID mouse xenografted with human MIAPaCa2 cells assessed as body weight loss at 15 mg/kg administered once a week for 48 days; format: organism-based; settings: in vivo, 1152 h; how it was run: as §5

CC(=O)c1cccc(NC2=CC(=O)c3ncncc3C2=O)c1
IC50 (BXPC-3 [1]): 5200 nM
IC50 (MIA PaCa-2 [2]): 3600 nM
Activity (BXPC-3 [3]): Active
IC50 (MIA PaCa-2 [4]): 2300 nM
Activity [5]: Active
Activity (MIA PaCa-2 [6]): Active
inhibition (MIA PaCa-2 [7]): Active
Activity (MIA PaCa-2 [8]): Active
IC50 (PANC-1 [9]): 900 nM
Activity (MIA PaCa-2 [10]): Dose-dependent effect
Activity (MIA PaCa-2 [11]): inactive
Activity (MIA PaCa-2 [12]): inactive
Activity (MIA PaCa-2 [13]): Tde
Activity (PANC-1 [14]): inactive
Activity (MIA PaCa-2 [15]): Dose-dependent effect
Activity (MIA PaCa-2 [16]): Active
Activity (BXPC-3 [17]): Tde
Activity (MIA PaCa-2 [18]): Dose-dependent effect
Activity (BXPC-3 [19]): inactive
Activity (PANC-1 [20]): Tde
Activity (MIA PaCa-2 [21]): inactive
Activity (MIA PaCa-2 [22]): inactive
Activity (MIA PaCa-2 [23]): Dose-dependent effect
Activity [24]: Active
inhibition (MIA PaCa-2 [25]): inactive
Activity (MIA PaCa-2 [26]): inactive
inhibition (MIA PaCa-2 [27]): Active
Activity (BXPC-3 [28]): Tde
IC50 [29]: 4500 nM
Activity (PANC-1 [30]): Tde
Activity (MIA PaCa-2 [31]): Tde
Activity (MIA PaCa-2 [32]): inactive

Nc1ccn([C@@H]2O[C@H](CO)[C@@H](O)C2(F)F)c(=O)n1 [GEMCITABINE]
Activity (MIA PaCa-2 [33]): Active
IC50 (MIA PaCa-2 [2]): 3300 nM
IC50 (MIA PaCa-2 [4]): 110 nM
Activity (Mus musculus [34]): Non-Toxic
Activity (MIA PaCa-2 [35]): 387 mm3
Activity (Mus musculus [36]): Non-Toxic
IC50 [29]: 140 nM
